According to ChEMBL document CHEMBL1140468, “Design, synthesis and biological evaluation of substituted dioxodibenzothiazepines and dibenzocycloheptanes as farnesyltransferase inhibitors” (Bioorg Med Chem Lett, 2007):
pIC50: −log10 of the molar value.

Legend:
DU-145 [1] = experiment: Antiproliferative activity against DU145 cells by colorimetric MTT assay at 100 uM; type: functional; conditions: Homo sapiens
L1210 [2] = experiment: Antiproliferative activity against L1210 cells by cell numeration; conditions: Mus musculus
PC-3 = experiment: Antiproliferative activity against PC3 cells by colorimetric MTT assay; type: functional, cell-based; conditions: Homo sapiens
Summary of the method: (§1)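 Proliferation of the human tumour lines DU145, PC-3 and MCF-7 was read out by colorimetric MTT assay. Values come from at least three independent determinations, with standard deviation below 10%.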

[3] = biological target: Protein farnesyltransferase (Homo sapiens, UniProt P49354+P49356); experiment: Inhibition of FTase by fluorescence spectrometry technique; type: protein-complex assay
MCF7 = experiment: Antiproliferative activity against MCF7 cells by colorimetric MTT assay; type: functional, cell-based; conditions: Homo sapiens; summary of the method: as §1
DU-145 [4] = experiment: Antiproliferative activity against DU145 cells by colorimetric MTT assay; type: functional, cell-based; conditions: Homo sapiens; summary of the method: as §1
L1210 [5] = experiment: Antiproliferative activity against L1210 cells by cell numeration at 10 uM; conditions: Mus musculus

| SMILES | pIC50 (L1210 [2]) | pIC50 (PC-3) | pIC50 [3] | pIC50 (MCF7) | pIC50 (DU-145 [4]) | inhibition at 100 µM (DU-145 [1]) [%] | inhibition at 10 µM (L1210 [5]) [%] |
| --- | --- | --- | --- | --- | --- | --- | --- |
| CCCN1c2ccccc2C(N2CCCN(Cc3cncn3Cc3ccc(C#N)cc3)CC2)c2ccccc2S1(=O)=O (centres undefined) | 5.40 | 4.47 | 7.33 |  |  | 38 |  |
| CN1c2ccccc2C(N2CCN(Cc3cncn3Cc3ccc(C#N)cc3)CC2)c2ccccc2S1(=O)=O (centres undefined) | 5.41 | 4.16 | 7.35 | 4.12 | 4.00 |  |  |
| N#Cc1ccc(Cn2cncc2CN2CCCN(C3c4ccccc4CCc4ccccc43)CC2)cc1 |  |  | 6.55 | 4.39 | 4.29 |  | 34 |
| N#Cc1ccc(Cn2cncc2CN2CCN(C3c4ccccc4CCc4ccccc43)CC2)cc1 | 5.31 | 4.94 | 6.51 | 4.35 | 5.02 |  |  |

Continued by rising pIC50 [3], values first:

| pIC50 (L1210 [2]) | pIC50 (PC-3) | pIC50 [3] | pIC50 (MCF7) | pIC50 (DU-145 [4]) | SMILES | inhibition at 100 µM (DU-145 [1]) [%] | inhibition at 10 µM (L1210 [5]) [%] |
| --- | --- | --- | --- | --- | --- | --- | --- |
| 5.32 | 4.30 | 7.35 | 4.32 | 4.22 | CN1c2ccccc2C(N2CCCN(Cc3cncn3Cc3ccc(C#N)cc3)CC2)c2ccccc2S1(=O)=O (centres undefined) |  |  |
| 5.52 |  | 7.37 | 4.18 | 4.00 | CCCCN1c2ccccc2C(N2CCCN(Cc3cncn3Cc3ccc(C#N)cc3)CC2)c2ccccc2S1(=O)=O (centres undefined) |  |  |
|  | < 4.00 | 7.55 | < 4.00 | < 4.00 | N#Cc1ccc(Cn2cncc2CN[C@H](CC(=O)N[C@@H](Cc2ccccc2)C(N)=O)Cc2ccccc2)cc1 |  | 41 |
| 5.31 |  | 7.66 |  |  | COC(=O)[C@H](Cc1ccccc1)N(C(=O)c1ccccc1)C1CCN(Cc2cncn2Cc2ccc(C#N)cc2)CC1 |  |  |
| 5.34 | 4.56 | 7.76 | 4.48 | 4.32 | N#Cc1ccc(Cn2cncc2CN2CCCN(C3c4ccccc4N(CCCN4CCOCC4)S(=O)(=O)c4ccccc43)CC2)cc1 (centres undefined) |  |  |
